The values that follow come from ChEMBL document CHEMBL1154081, “Synthesis of uracil nucleotide analogs with a modified, acyclic ribose moiety as P2Y(2) receptor antagonists” (Bioorg Med Chem, 2009).

Common to all, as to type: functional, cell-based
Assay [1] has as its target T1, P2Y purinoceptor 2 (Mus musculus, UniProt P35383). The assay can be described thus: (§1) Antagonist activity at mouse P2Y2 receptor expressed in NG108-15 hybrid cells assessed as inhibition of 1 uM UTP-induced intracellular calcium release preincubated 30 mins before UTP challenge by fluorescence assay. In a few lines: (§2)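 Oregon Green-loaded NG108-15 cells in Krebs–HEPES pH 7.4, 17,000 cells/well, preincubated at 37 °C for at least 30 min with two concentrations of test compound. UTP agonist then injected, and the inhibition of the intracellular Ca2+ fluorescence rise was measured at 520 nm. Quadruplicate determinations.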
A general note: Calcium flux is commonly read through the fluorescence of an indicator in the cells.

Assay [2] has as its target P2Y purinoceptor 2 (Mus musculus) (UniProt P35383). Described as §1. In a few lines: as §2
Assay [3] shares this target. The assay can be described thus: Agonist activity at mouse P2Y2 receptor expressed in NG108-15 hybrid cells assessed as increase in intracellular calcium release at 100 uM by fluorescence assay relative to UTP. In a few lines: (§3)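 NG108-15 cells (mouse neuroblastoma × rat glioma; endogenous P2Y2, no P2Y4) grown in DMEM with 10% FBS, penicillin/streptomycin and HAT. Cells loaded 1 h at 25 °C with shaking, with the Ca2+ fluorophore Oregon Green. Cells rinsed twice in Krebs–HEPES pH 7.4 and plated at 17,000 cells/well. Compound in buffer injected, then fluorescence read at 520 nm over 60 × 0.4 s. Quadruplicate points.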

Assay [4] deals with T1, P2Y purinoceptor 2. The assay can be described thus: Agonist activity at mouse P2Y2 receptor expressed in NG108-15 hybrid cells assessed as increase in intracellular calcium release by fluorescence assay. Summed up:
as §3

Assay [5] has as its target T1, P2Y purinoceptor 2. Put plainly: Antagonist activity at mouse P2Y2 receptor expressed in NG108-15 hybrid cells assessed as inhibition of 3 uM UTP-induced intracellular calcium release preincubated 30 mins before UTP challenge by fluorescence assay. In a few lines:
as §2

SMILES strings stand for the structures. A value given as a limit tells only on which side of the number the result lay.

T1 sequence (P35383 whole entry): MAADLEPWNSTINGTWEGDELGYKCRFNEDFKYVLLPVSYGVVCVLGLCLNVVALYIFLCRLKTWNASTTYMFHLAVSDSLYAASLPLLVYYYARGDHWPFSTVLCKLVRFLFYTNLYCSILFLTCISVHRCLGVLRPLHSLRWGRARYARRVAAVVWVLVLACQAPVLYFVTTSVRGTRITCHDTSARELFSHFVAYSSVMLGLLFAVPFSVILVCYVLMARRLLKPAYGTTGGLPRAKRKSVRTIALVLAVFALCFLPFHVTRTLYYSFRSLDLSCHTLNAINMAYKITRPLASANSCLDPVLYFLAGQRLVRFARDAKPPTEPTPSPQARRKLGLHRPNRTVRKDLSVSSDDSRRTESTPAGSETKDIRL
P2Y purinoceptor 2 (Mus musculus), sequence (P35383 whole entry): as above

`O=c1ccn(CCOP(=O)(O)O)c(=O)[nH]1`: the IC50 (usually the concentration needed to halve the response being measured) in assay [1] was > 500 µM. In assay [2], the inhibition (as a rule, the relative decrease from the control value, in per cent) worked out at 22%. As for `O=c1ccn(CCCCOP(=O)(O)O)c(=O)[nH]1`, the IC50 in assay [1] (ng108-15) was ≤ 500 µM. Further, the inhibition in assay [2] was 60%. For `O=c1ccn(COCCOP(=O)(O)O)c(=O)[nH]1`, in assay [1], the IC50 is > 500 µM. Besides, in assay [2], the inhibition came to 16%. In the case of `O=c1ccn(COCCOP(=O)(O)OP(=O)(O)OP(=O)(O)O)c(=O)[nH]1`, the IC50 in assay [1] is > 500 µM. The inhibition in assay [2] stood at 16%. In the case of `O=c1ccn(CCCP(=O)(O)OP(=O)(O)OP(=O)(O)O)c(=O)[nH]1`, the IC50 in assay [1] was determined as 500 µM. In addition, the inhibition in assay [2] was determined as 52%. For `O=c1ccn(COCCCOP(=O)(O)O)c(=O)[nH]1`, the IC50 in assay [1] amounted to 338 µM. With `O=c1ccn([C@@H]2O[C@H](COP(=O)(O)OP(=O)(O)OP(=O)(O)O)[C@@H](O)[C@H]2O)c(=O)[nH]1` [URIDINE TRIPHOSPHATE], the Activity in assay [3] worked out at 40%. Moreover, in assay [1], the half-maximal inhibitory concentration (IC50) came out at 1.51 µM. The EC50 (in general, the concentration giving half of the maximal effect) in assay [4] was determined as 1.26 µM. Consider `O=c1ccn(CCCCP(=O)(O)OP(=O)(O)OP(=O)(O)O)c(=O)[nH]1`, for which, in assay [1], the IC50 is 92 µM. For `O=c1ccn(CCCCOP(=O)(O)OP(=O)(O)OP(=O)(O)O)c(=O)[nH]1`, the concentration for half-maximal inhibition (IC50) in assay [5] was determined as 596 µM. As to `O=c1ccn(CCOP(=O)(O)OP(=O)(O)OP(=O)(O)O)c(=O)[nH]1`, the half-inhibitory concentration (IC50) in assay [1] (ng108-15) is ≤ 500 µM. The inhibition in assay [2] was 60%. On to `O=c1ccn(CCCCCP(=O)(O)OP(=O)(O)O)c(=O)[nH]1`, for which, in assay [1], the IC50 was 500 µM. For the same compound, in assay [2], the inhibition worked out at 55%. The corresponding values for `O=c1ccn(CCCCCOP(=O)(O)OP(=O)(O)OP(=O)(O)O)c(=O)[nH]1` are 500 µM and 50%. In the case of `O=c1ccn(CCCCCP(=O)(O)OP(=O)(O)OP(=O)(O)O)c(=O)[nH]1`, the IC50 in assay [1] was 166 µM. Consider `O=c1ccn(COCCCOP(=O)(O)OP(=O)(O)OP(=O)(O)O)c(=O)[nH]1`, for which the IC50 in assay [1] stood at 264 µM.

For `O=c1ccn(CCCCCOP(=O)(O)O)c(=O)[nH]1`, the half-inhibitory concentration (IC50) in assay [1] was 267 µM.
